Measurements taken from ChEMBL document CHEMBL1156302, “Discovery of a synthetic dual inhibitor of HIV and HCV infection based on a tetrabutoxy-calix[4]arene scaffold” (Bioorg Med Chem Lett, 2010).
Active and inactive are the calls of the source. The rule behind the calls is not given here.

Columns and labels:
[1] = test system: CCRF-CEM; test: Cytotoxicity against HCV infected human CEM cells; type: cell-based
[2] = test system: Hepatitis C virus; test: Antiviral activity against HCV infected in human CEM cells assessed as inhibition of viral replication; type: functional, organism-based, Hepacivirus hominis; settings: CCRF-CEM
[3] = test system: Human immunodeficiency virus 1; test: Antiviral activity against HIV1 infected in human MT2 cells; type: functional, organism-based; settings: Human immunodeficiency virus 1, MT2
[4] = test system: MT2; test: Cytotoxicity against human MT2 cells; type: cell-based
Procedure, shortened: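 Cell toxicity was measured in MT-2 human T cells bearing HTLV-1 and expressed as ID50.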

[5] = Inhibition of VEGF binding to VEGFR
[6] = Inhibition of PDGF binding to PDGFR
[7] = test system: Human alphaherpesvirus 2; test: Antiviral activity against HSV2 assessed as inhibition of viral replication; type: functional, organism-based
[8] = test system: Human alphaherpesvirus 1; test: Antiviral activity against HSV1 assessed as inhibition of viral replication; type: functional, organism-based
[9] = test system: Human immunodeficiency virus 1; test: Antiviral activity against HIV1 infected in human TZM-bl cells; type: functional, organism-based
Procedure, shortened: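 Host cells were TZM-bl, a HeLa line carrying firefly luciferase driven by an HIV promoter.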

[10] = test system: Human immunodeficiency virus 1; test: Antiviral activity against HIV1 infected in human CEMx174 cells; type: functional, organism-based
[11] = test system: Hepatitis B virus; test: Antiviral activity against HBV assessed as inhibition of viral replication; type: functional, organism-based

Compound | IC50 [1] [µM] | IC50 [2] [µM] | IC50 [3] [µM] | IC50 [4] [µM] | IC50 [5] [µM] | IC50 [6] [µM] | Activity [7] | Activity [8] | Activity [9] | Activity [10] | Activity [11]
O=C(O)c1cc(NC(=O)c2cc3c(OCc4ccccc4)c(c2)Cc2cc(C(=O)Nc4cc(C(=O)O)cc(C(=O)O)c4)cc(c2OCc2ccccc2)Cc2cc(C(=O)Nc4cc(C(=O)O)cc(C(=O)O)c4)cc(c2OCc2ccccc2)Cc2cc(C(=O)Nc4cc(C(=O)O)cc(C(=O)O)c4)cc(c2OCc2ccccc2)C3)cc(C(=O)O)c1 | 0.46 | 1.4 | 0.3 | 18 | – | – | – | – | – | – | –
O=C(O)c1cc(NC(=O)c2cc3c(O)c(c2)Cc2cc(C(=O)Nc4cc(C(=O)O)cc(C(=O)O)c4)cc(c2O)Cc2cc(C(=O)Nc4cc(C(=O)O)cc(C(=O)O)c4)cc(c2O)Cc2cc(C(=O)Nc4cc(C(=O)O)cc(C(=O)O)c4)cc(c2O)C3)cc(C(=O)O)c1 | – | > 50 | 6.7 | > 50 | – | – | – | – | – | – | –
O=C(O)c1cc2c(O)c(c1)Cc1cc(C(=O)O)cc(c1O)Cc1cc(C(=O)O)cc(c1O)Cc1cc(C(=O)O)cc(c1O)C2 | > 50 | > 50 | > 50 | > 50 | – | – | – | – | – | – | –
CCCCOc1c2cc(C(=O)NCCN)cc1Cc1cc(C(=O)NCCN)cc(c1OCCCC)Cc1cc(C(=O)NCCN)cc(c1OCCCC)Cc1cc(C(=O)NCCN)cc(c1OCCCC)C2 | < 12.5 | 5.7 | < 16 | 16 | – | – | – | – | – | – | –
CCCCOc1c2cc(C(=O)O)cc1Cc1cc(C(=O)O)cc(c1OCCCC)Cc1cc(C(=O)O)cc(c1OCCCC)Cc1cc(C(=O)O)cc(c1OCCCC)C2 | – | 30.1 | 2.9 | 13 | – | – | – | – | – | – | –
CCCCOc1c2cc(C(=O)N[C@@H](CCC(=O)O)C(=O)O)cc1Cc1cc(C(=O)N[C@@H](CCC(=O)O)C(=O)O)cc(c1OCCCC)Cc1cc(C(=O)N[C@H](CCC(=O)O)C(=O)O)cc(c1OCCCC)Cc1cc(C(=O)N[C@@H](CCC(=O)O)C(=O)O)cc(c1OCCCC)C2 | 100 | 4.1 | 2.4 | > 50 | – | – | – | – | – | – | –
O=C(O)c1cc2c(OCc3ccccc3)c(c1)Cc1cc(C(=O)O)cc(c1OCc1ccccc1)Cc1cc(C(=O)O)cc(c1OCc1ccccc1)Cc1cc(C(=O)O)cc(c1OCc1ccccc1)C2 | 50 | > 50 | 37.1 | > 50 | – | – | – | – | – | – | –
CCCCOc1c2cc(C(=O)Nc3cc(C(=O)O)cc(C(=O)NC4CCCCC4)c3)cc1Cc1cc(C(=O)Nc3cc(C(=O)O)cc(C(=O)NC4CCCCC4)c3)cc(c1OCCCC)Cc1cc(C(=O)Nc3cc(C(=O)O)cc(C(=O)NC4CCCCC4)c3)cc(c1OCCCC)Cc1cc(C(=O)Nc3cc(C(=O)O)cc(C(=O)NC4CCCCC4)c3)cc(c1OCCCC)C2 | > 50 | 4.1 | > 50 | > 50 | > 10 | 0.29 | – | – | – | – | –
CCCCOc1c2cc(C(=O)Nc3cc(C(=O)O)cc(C(=O)O)c3)cc1Cc1cc(C(=O)Nc3cc(C(=O)O)cc(C(=O)O)c3)cc(c1OCCCC)Cc1cc(C(=O)Nc3cc(C(=O)O)cc(C(=O)O)c3)cc(c1OCCCC)Cc1cc(C(=O)Nc3cc(C(=O)O)cc(C(=O)O)c3)cc(c1OCCCC)C2 | 50 | 1.8 | 0.36 | > 50 | 4.96 | 2.62 | inactive | inactive | Active | Active | inactive
CCCCOc1c2cc(C(=O)Nc3cc(C(=O)O)cc(C(=O)OCc4ccccc4)c3)cc1Cc1cc(C(=O)Nc3cc(C(=O)O)cc(C(=O)OCc4ccccc4)c3)cc(c1OCCCC)Cc1cc(C(=O)Nc3cc(C(=O)O)cc(C(=O)OCc4ccccc4)c3)cc(c1OCCCC)Cc1cc(C(=O)Nc3cc(C(=O)O)cc(C(=O)OCc4ccccc4)c3)cc(c1OCCCC)C2 | 12.5 | 25.6 | > 50 | > 50 | 0.48 | 0.19 | – | – | – | – | –
